Data on 27 molecules can be found in ChEMBL document CHEMBL3124859, “Novel Peptidomimetic Hepatitis C Virus NS3/4A Protease Inhibitors Spanning the P2-P1' Region” (ACS Med Chem Lett, 2014).

Data set [1] can be described thus: Inhibition of Hepatitis C virus genotype 1a full length NS3/2K-NS4A protease using Ac-DED(Edans)EEAbupsi[COO]ASK(Dabcyl)-NH2 as substrate incubated for 10 mins prior to substrate addition by FRET analysis. More on the design: species or system Hepatitis C virus subtype 1a.
The nature of data set [2]: in vitro. As to conditions: human.
Data set [3] can be described thus: Half life in human liver microsomes at 1 uM after 5 mins by LC/MS/MS analysis. (Microsomes from liver hold many membrane-bound enzymes, among them those of drug oxidation.)
Data set [4] can be described thus: Solubility of the compound in phosphate buffered saline at pH 7.4 after 1 hr by LC-MS/MS analysis.
Data set [5] is described as follows: Apparent permeability from apical to basolateral side of human Caco2 cells at 10 uM. As to conditions: Caco-2.
The nature of data set [6]: Cytotoxicity against human HuH7 cells. It counts as cell-based, Huh-7.
The test system of data set [7] is Hepatitis C virus. Nature of the data set: Antiviral activity against Hepatitis C virus genotype 1b infected in human HuH7 cells by subgenomic replicon-based luciferase assay. It counts as functional, organism-based, Hepacivirus hominis. As to conditions: Huh-7. The procedure, abridged:
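Huh-7 replicon cell line carrying a subgenomic HCV genotype 1b RNA replicon with a firefly luciferase reporter; replicon inhibition read by luciferase signal and reported as EC50.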
(In general: Replicon systems follow genome replication, usually without infectious particles.)

Data set [8] deals with NS3 protease (Hepacivirus C, UniProt C1KIQ2, R155K). The data set is described as follows: Inhibition of Hepatitis C virus genotype 1a full length NS3/2K-NS4A protease R155K mutant using Ac-DED(Edans)EEAbupsi[COO]ASK(Dabcyl)-NH2 as substrate incubated for 10 mins prior to substrate addition by FRET analysis. More on the design: species or system Hepatitis C virus subtype 1a. Summed up:
(§1)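 Ki (nM ± SD) determined against each resistant NS3/4A protease variant. A vitality value was calculated for each variant as V = [Ki × (kcat/Km)]variant / [Ki × (kcat/Km)]wild-type, normalising for the effect of the substitution on catalytic efficiency.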

For data set [9], the target named is NS3 protease (Hepacivirus C, UniProt C1KIQ2, A156T). The data set is described as follows: Inhibition of Hepatitis C virus genotype 1a full length NS3/2K-NS4A protease A156T mutant using Ac-DED(Edans)EEAbupsi[COO]ASK(Dabcyl)-NH2 as substrate incubated for 10 mins prior to substrate addition by FRET analysis. More on the design: species or system Hepatitis C virus subtype 1a. The procedure, abridged:
as §1

In data set [10] the target is NS3 protease (Hepacivirus C, UniProt C1KIQ2, D168V). The data set is described as follows: Inhibition of Hepatitis C virus genotype 1a full length NS3/2K-NS4A protease D168V mutant using Ac-DED(Edans)EEAbupsi[COO]ASK(Dabcyl)-NH2 as substrate incubated for 10 mins prior to substrate addition by FRET analysis. More on the design: species or system Hepatitis C virus subtype 1a. Summed up:
as §1

Values after ≈ are worked out from the molar mass of the structure shown.

Sequence of NS3 protease (Hepacivirus C, UniProt C1KIQ2, A156T) (C1KIQ2 entry or part of it A156T): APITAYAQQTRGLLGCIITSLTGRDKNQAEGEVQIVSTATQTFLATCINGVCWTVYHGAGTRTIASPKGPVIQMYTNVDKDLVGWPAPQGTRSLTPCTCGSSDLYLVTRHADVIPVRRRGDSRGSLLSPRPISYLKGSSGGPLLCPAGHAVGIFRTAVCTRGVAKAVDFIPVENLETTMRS
Sequence of NS3 protease (Hepacivirus C, UniProt C1KIQ2, R155K) (C1KIQ2 entry or part of it R155K): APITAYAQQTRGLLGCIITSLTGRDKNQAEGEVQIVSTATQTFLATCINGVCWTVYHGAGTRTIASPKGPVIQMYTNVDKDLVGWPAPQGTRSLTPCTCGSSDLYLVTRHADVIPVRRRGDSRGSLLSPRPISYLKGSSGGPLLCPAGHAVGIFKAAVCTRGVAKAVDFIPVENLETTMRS
Sequence of NS3 protease (Hepacivirus C, UniProt C1KIQ2, D168V) (C1KIQ2 entry or part of it D168V): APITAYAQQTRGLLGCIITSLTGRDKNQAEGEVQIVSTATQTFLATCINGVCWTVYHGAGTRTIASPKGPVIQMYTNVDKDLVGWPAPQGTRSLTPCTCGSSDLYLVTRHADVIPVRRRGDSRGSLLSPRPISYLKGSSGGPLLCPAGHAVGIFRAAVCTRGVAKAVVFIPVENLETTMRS

As to `C=Cc1cc([C@@H](NC(=O)[C@@H](NC(=O)OC(C)(C)C)C(C)(C)C)C(=O)Nc2ccc(C(=O)NS(=O)(=O)c3ccc(C(F)(F)F)cc3)cc2)ccc1Oc1cc(OC)nc(-c2ccccc2)n1`, the affinity in [1] corresponds to a Ki of 30 nM.
In the case of `CCC[C@H](NC(=O)[C@@H]1[C@H]2CCC[C@H]2CN1C(=O)[C@@H](NC(=O)[C@@H](NC(=O)c1cnccn1)C1CCCCC1)C(C)(C)C)C(=O)C(=O)NC1CC1`, in data set [1], the Ki is 40 nM. This Ki and that of the molecule before are within 1.5-fold of each other.
The molecule `C=Cc1cc(C(NC(C)=O)C(=O)Nc2cccc(C(=O)NS(=O)(=O)c3ccc(C(F)(F)F)cc3)c2)ccc1Oc1cc(OC)nc(-c2ccccc2)n1` (configuration not stated) showed a Ki in [1] of 700 nM. Compared with the last molecule, the Ki is about 18-fold higher.
Take `C=Cc1cc(C(NC(=O)OC(C)(C)C)C(=O)Nc2ccc(C(=O)NS(=O)(=O)c3ccc(C(F)(F)F)cc3)cc2)ccc1Oc1cc(OC)nc(-c2ccccc2)n1` (configuration not stated): the microsomal CLint at 5 min, 1 µM in data set [2] (liver microsomes) is 25 µL/min/mg. This molecule also registered a Ki in [1] of 46 nM. Besides, the half-life at 5 min, 1 µM in data set [3] (liver microsomes) turned out to be 0.917 h.
On to `C=Cc1cc(C(NC(=O)OC2CCCC2)C(=O)Nc2cccc(C(=O)NS(=O)(=O)c3ccc(C(F)(F)F)cc3)c2)ccc1Oc1cc(OC)nc(-c2ccccc2)n1` (configuration not stated), for which, in data set [1], the affinity, expressed as Ki, was 72 nM.
On the same count and under the same terms, under `C=Cc1cc(C(N)C(=O)Nc2cccc(C(=O)NS(=O)(=O)c3ccc(C(F)(F)F)cc3)c2)ccc1Oc1cc(OC)nc(-c2ccccc2)n1` (configuration not stated) stands 1200 nM; under `C=CCCCS(=O)(=O)NC(=O)c1ccc(NC(=O)[C@H](NC(=O)[C@@H](NC(=O)OC(C)(C)C)C(C)(C)C)c2ccc(Oc3cc(OC)nc(-c4ccccc4)n3)c(C=C)c2)cc1`, 110 nM; under `C=CCCCS(=O)(=O)NC(=O)c1cccc(NC(=O)C(NC(=O)OC2CCCC2)c2ccc(Oc3cc(OC)nc(-c4ccccc4)n3)c(C=C)c2)c1` (configuration not stated), 130 nM.
`C=CCCCS(=O)(=O)NC(=O)c1ccccc1NC(=O)[C@H](NC(=O)[C@@H](NC(=O)OC(C)(C)C)C(C)(C)C)c1ccc(Oc2cc(OC)nc(-c3ccccc3)n2)c(C=C)c1` came in with a Ki in data set [1] of 33 nM.
The same measure, in the same setting: under `C=CCCCS(=O)(=O)NC(=O)c1ccccc1NC(=O)[C@@H](NC(=O)[C@@H](NC(=O)OC(C)(C)C)C(C)(C)C)c1ccc(Oc2cc(OC)nc(-c3ccccc3)n2)c(C=C)c1` stands 26 nM.
Consider `C=Cc1cc(C(NC(=O)NC(C)(C)C)C(=O)Nc2cccc(C(=O)NS(=O)(=O)c3ccc(C(F)(F)F)cc3)c2)ccc1Oc1cc(OC)nc(-c2ccccc2)n1` (configuration not stated), for which, in [2] (liver microsomes), the microsomal CLint at 5 min, 1 µM was found to be 7 µL/min/mg. In addition, the affinity in [1], expressed as Ki, was 140 nM. The molecule also came in with a half-life at 5 min, 1 µM in data set [3] (liver microsomes) of 3.23 h.
Consider `COc1ccc2c(O[C@@H]3C[C@H]4C(=O)N[C@]5(C(=O)O)C[C@H]5/C=C\CCCCC[C@H](NC(=O)OC5CCCC5)C(=O)N4C3)cc(-c3csc(NC(C)C)n3)nc2c1`, for which, in [1], the inhibition constant (Ki) was 300 nM.
Molecule `C=Cc1cc(C(NC(=O)N2CCOCC2)C(=O)Nc2cccc(C(=O)NS(=O)(=O)c3ccc(C(F)(F)F)cc3)c2)ccc1Oc1cc(OC)nc(-c2ccccc2)n1` (configuration not stated) yielded a Ki in data set [1] of 590 nM.
With `C=Cc1cc(C(NC(=O)c2cccnc2)C(=O)Nc2cccc(C(=O)NS(=O)(=O)c3ccc(C(F)(F)F)cc3)c2)ccc1Oc1cc(OC)nc(-c2ccccc2)n1` (configuration not stated), the Ki in data set [1] was 240 nM. Compared with the last molecule, the Ki is about 2.5-fold lower.
The same measure, in the same setting: the same measure for `C=Cc1cc([C@H](NC(=O)[C@@H](NC(=O)OC(C)(C)C)C(C)(C)C)C(=O)Nc2ccccc2C(=O)NS(=O)(=O)c2ccc(C(F)(F)F)cc2)ccc1Oc1cc(OC)nc(-c2ccccc2)n1`: 45 nM; for `C=CCCCS(=O)(=O)NC(=O)c1ccc(NC(=O)[C@@H](NC(=O)[C@@H](NC(=O)OC(C)(C)C)C(C)(C)C)c2ccc(Oc3cc(OC)nc(-c4ccccc4)n3)c(C=C)c2)cc1`: 96 nM.
In data set [1], `C=CCCCS(=O)(=O)NC(=O)c1cccc(NC(=O)[C@H](NC(=O)[C@@H](NC(=O)OC(C)(C)C)C(C)(C)C)c2ccc(Oc3cc(OC)nc(-c4ccccc4)n3)c(C=C)c2)c1` yielded a Ki of 100 nM. The Ki values of the last two molecules are within 1.5-fold of each other.
Consider `C=CCCCS(=O)(=O)NC(=O)c1ccc(NC(=O)C(NC(=O)OC(C)(C)C)c2ccc(Oc3cc(OC)nc(-c4ccccc4)n3)c(C=C)c2)cc1` (configuration not stated), for which the Ki in [1] came out at 220 nM.
Take `C=CCCCS(=O)(=O)NC(=O)c1cccc(NC(=O)C(NC(=O)OC(C)(C)C)c2ccc(Oc3cc(OC)nc(-c4ccccc4)n3)c(C=C)c2)c1` (configuration not stated): the affinity in data set [1], expressed as Ki, was 210 nM.
The molecule `C=Cc1cc(C(NC(=O)OC2CCCC2)C(=O)Nc2ccc(C(=O)NS(=O)(=O)c3ccc(C(F)(F)F)cc3)cc2)ccc1Oc1cc(OC)nc(-c2ccccc2)n1` (configuration not stated) yielded a Ki in data set [1] of 55 nM.
As for `C=Cc1cc(C(NC(=O)OC(C)(C)C)C(=O)Nc2ccccc2C(=O)NS(=O)(=O)c2ccc(C(F)(F)F)cc2)ccc1Oc1cc(OC)nc(-c2ccccc2)n1` (configuration not stated), the solubility at 1 h in data set [4] was found to be 5 µM (≈ 4.02 µg/mL). The apparent permeability from apical to basolateral (Papp A→B) at 10 µM in [5] came out at 4 ×10⁻⁶ cm/s. In addition, in [2] (microsomes), the microsomal CLint at 5 min, 1 µM was 16 µL/min/mg. The same molecule returned a Ki in data set [1] of 240 nM. In data set [3] (microsomes), the half-life at 5 min, 1 µM came to 1.47 h.
The molecule `C=CCCCS(=O)(=O)NC(=O)c1ccccc1NC(=O)C(NC(=O)[C@@H](NC(=O)OC(C)(C)C)C(C)(C)C)c1ccc(Oc2cc(OC)nc(-c3ccccc3)n2)c(C=C)c1` (mixture of isomers) showed a CC50 in data set [6] of at least 50000 nM. It took 12500 nM to reach a half-maximal effect in [7] (EC50).
`C=Cc1cc(C(NC(=O)OC(C)(C)C)C(=O)Nc2cccc(C(=O)NS(=O)(=O)c3ccc(C(F)(F)F)cc3)c2)ccc1Oc1cc(OC)nc(-c2ccccc2)n1` (configuration not stated): the CC50 in data set [6] was at least 50000 nM. Moreover, the Papp A→B at 10 µM in data set [5] worked out at 1 ×10⁻⁶ cm/s. The microsomal CLint at 5 min, 1 µM in data set [2] (liver microsomes) was determined as 12 µL/min/mg. Further, the Ki amounted to 580 nM in [8], 58 nM in [1], 110 nM in data set [9] and 180 nM in [10]. In [3] (liver microsomes), this molecule gave a half-life at 5 min, 1 µM of 1.95 h. This molecule displayed an EC50 in [7] of 27500 nM.
On to `C=Cc1cc([C@H](NC(=O)[C@@H](NC(=O)OC(C)(C)C)C(C)(C)C)C(=O)Nc2ccc(C(=O)NS(=O)(=O)c3ccc(C(F)(F)F)cc3)cc2)ccc1Oc1cc(OC)nc(-c2ccccc2)n1`, for which the Ki in data set [1] worked out at 30 nM.
Consider `C=CCCCS(=O)(=O)NC(=O)c1ccccc1NC(=O)[C@@H](NC(=O)OC(C)(C)C)c1ccc(Oc2cc(OC)nc(-c3ccccc3)n2)c(C=C)c1`, for which the solubility at 1 h in data set [4] is 101 µM (≈ 73.5 µg/mL). In data set [5], the Papp A→B at 10 µM worked out at 1 ×10⁻⁶ cm/s. The same molecule showed a microsomal CLint at 5 min, 1 µM in data set [2] (microsomes) of 66 µL/min/mg. Also, in data set [1], the inhibitory constant (Ki) turned out to be 190 nM. In addition, in data set [3] (microsomes), the half-life at 5 min, 1 µM stood at 0.35 h.
For the molecule `C=Cc1cc([C@H](NC(=O)[C@@H](NC(=O)OC(C)(C)C)C(C)(C)C)C(=O)Nc2cccc(C(=O)NS(=O)(=O)c3ccc(C(F)(F)F)cc3)c2)ccc1Oc1cc(OC)nc(-c2ccccc2)n1`, the half-maximal cytotoxic concentration (CC50) in data set [6] was at least 50000 nM. In data set [4], this molecule registered a solubility at 1 h of 43 µM (≈ 39.4 µg/mL). The Papp A→B at 10 µM in data set [5] came out at 9.7 ×10⁻⁶ cm/s. The molecule further returned a microsomal CLint at 5 min, 1 µM in data set [2] (liver microsomes) of 80 µL/min/mg. Besides, the Ki in data set [8] came to 210 nM; in data set [1] it was 24 nM; in data set [9], 53 nM; in data set [10], 110 nM. In data set [3] (liver microsomes), this molecule returned a half-life at 5 min, 1 µM of 0.283 h. The same molecule came in with an EC50 in data set [7] above 50000 nM.
On to `C=CCCCS(=O)(=O)NC(=O)c1cccc(NC(=O)[C@@H](NC(=O)[C@@H](NC(=O)OC(C)(C)C)C(C)(C)C)c2ccc(Oc3cc(OC)nc(-c4ccccc4)n3)c(C=C)c2)c1`, for which the affinity in [1] corresponds to a Ki of 88 nM.

What is called Ki is the equilibrium dissociation constant of an inhibitor or competing ligand from its target. A low value points to higher affinity. A word on the microsomal CLint: it is the rate of metabolic loss divided by the concentration. A high value points to faster metabolism. As usually defined, the half-life is the time needed for the level to fall by half in the phase considered. Low readings indicate fast loss, high ones slow loss. A word on the solubility: it is the dissolved amount per volume that the medium holds. A higher solubility goes with a readily soluble substance. The Papp A→B is the apparent permeability from the apical to the basolateral side of a cell layer. In general, CC50 refers to the concentration at which the toxic effect on the cells reaches its halfway point. One may read the EC50 as the concentration giving half of the maximal effect.
